# ChEMBL document CHEMBL1921681, “Difluoromethylbenzoxazole pyrimidine thioether derivatives: a novel class of potent non-nucleoside HIV-1 reverse transcriptase inhibitors” (J Med Chem, 2011)
# Experiments:
# [1] = Cytotoxicity against mock infected human MT4 cells after 3 days by EGFP fluorescence microscopic analysis; type: cell-based
# Outline: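 Mock-infected MT4 cells stably carrying a CMV-EGFP reporter, seeded at 150 000 cells/mL and cultured with or without serial compound concentrations. MT4 cells kept in RPMI 1640 with 10% heat-inactivated FCS, 2 mM L-glutamine, 0.1% NaHCO3, gentamicin and G418, at 37 °C under 5% CO2. After 3 days, proliferation was read as EGFP fluorescence, giving CC50.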
# [2] = system: Human immunodeficiency virus 1; experiment: Antiviral activity against Human immunodeficiency virus 1 3B infected in human MT4 cells stably transformed with HIV1 LTR-EGFP after 3 days by fluorescence microscopic analysis; type: functional, organism-based; details: MT4, 72 h
# Outline: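 MT4 cells carrying an HIV LTR-EGFP reporter (150 000 cells/mL) infected with HIV-1 IIIB at MOI 0.01, with or without graded inhibitor concentrations. After 3 days, replication read as EGFP fluorescence and expressed as EC50. Cell line maintained in RPMI 1640 with 10% heat-inactivated FCS, 2 mM L-glutamine, gentamicin, G418, at 37 °C, 5% CO2.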
# [3] = system: Human immunodeficiency virus 1; experiment: Antiviral activity against Human immunodeficiency virus 1 HXB2 harboring reverse transcriptase K103N and Y181C mutant infected in human MT4 cells stably transformed with HIV1 LTR-EGFP after 3 days by fluorescence microscopic analysis; type: functional, organism-based; details: Human immunodeficiency virus 1, HXB2, MT4, 72 h
# [4] = Selectivity ratio of CC50 for mock-infected human MT4 cells to EC50 for Human immunodeficiency virus 1 3B infected in human MT4 cells; type: ADME, cell-based; details: read-out: Ratio CC50/EC50
# Outline: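 Ratio of two values run in parallel. CC50 came from mock-infected CMV-EGFP MT4 cells (150 000 cells/mL, 3 days, EGFP fluorescence). EC50 came from MT4-LTR-EGFP cells (150 000 cells/mL) infected with HIV-1 IIIB at MOI 0.01 with or without inhibitor, with replication read as EGFP fluorescence after 3 days. SI = CC50/EC50.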
# [5] = system: Human immunodeficiency virus 1; experiment: Selectivity ratio of EC50 for Human immunodeficiency virus 1 HXB2 harboring reverse transcriptase K103N and Y181C mutant infected in human MT4 cells to EC50 for Human immunodeficiency virus 1 3B infected in human MT4 cells; type: functional
# [6] = Dissociation constant, pKa of the compound; type: physicochemical
# Cytochrome P450 2D6 = Cytochrome P450 2D6 (Homo sapiens, UniProt P10635); experiment: Inhibition of CYP2D6; type: ADME
# [7] = Metabolic stability of the compound in human liver microsomes after 15 mins; type: ADME, Microsome; details: read-out: Stability
# [8] = Apparent permeability of the compound across human Caco2 cells; type: ADME, cell-based; details: Caco-2
# Cytochrome P450 2C9 = Cytochrome P450 2C9 (Homo sapiens, UniProt P11712); experiment: Inhibition of CYP2C9; type: ADME
# [9] = Lipophilicity, log D of the compound; type: physicochemical; details: octanol/water
# Cytochrome P450 3A4 = Cytochrome P450 3A4 (Homo sapiens, UniProt P08684); experiment: Inhibition of CYP3A4; type: ADME
# [10] = Aqueous solubility of the compound; type: physicochemical; details: buffer
# Cytochrome P450 2D6, sequence (P10635 whole entry): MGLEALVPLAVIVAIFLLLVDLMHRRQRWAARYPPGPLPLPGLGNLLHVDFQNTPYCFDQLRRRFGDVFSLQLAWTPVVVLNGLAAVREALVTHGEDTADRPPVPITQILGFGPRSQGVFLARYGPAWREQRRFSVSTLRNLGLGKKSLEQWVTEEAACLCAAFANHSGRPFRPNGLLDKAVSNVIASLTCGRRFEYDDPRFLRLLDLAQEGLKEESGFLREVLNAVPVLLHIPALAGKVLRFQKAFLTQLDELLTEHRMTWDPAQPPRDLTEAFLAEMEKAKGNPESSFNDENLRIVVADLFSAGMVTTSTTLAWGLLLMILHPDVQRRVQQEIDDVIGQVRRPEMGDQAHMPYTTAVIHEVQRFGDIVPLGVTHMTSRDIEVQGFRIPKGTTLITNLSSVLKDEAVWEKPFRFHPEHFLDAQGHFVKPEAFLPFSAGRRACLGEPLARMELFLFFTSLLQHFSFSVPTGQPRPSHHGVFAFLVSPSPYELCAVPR
# Cytochrome P450 3A4, sequence (P08684 whole entry): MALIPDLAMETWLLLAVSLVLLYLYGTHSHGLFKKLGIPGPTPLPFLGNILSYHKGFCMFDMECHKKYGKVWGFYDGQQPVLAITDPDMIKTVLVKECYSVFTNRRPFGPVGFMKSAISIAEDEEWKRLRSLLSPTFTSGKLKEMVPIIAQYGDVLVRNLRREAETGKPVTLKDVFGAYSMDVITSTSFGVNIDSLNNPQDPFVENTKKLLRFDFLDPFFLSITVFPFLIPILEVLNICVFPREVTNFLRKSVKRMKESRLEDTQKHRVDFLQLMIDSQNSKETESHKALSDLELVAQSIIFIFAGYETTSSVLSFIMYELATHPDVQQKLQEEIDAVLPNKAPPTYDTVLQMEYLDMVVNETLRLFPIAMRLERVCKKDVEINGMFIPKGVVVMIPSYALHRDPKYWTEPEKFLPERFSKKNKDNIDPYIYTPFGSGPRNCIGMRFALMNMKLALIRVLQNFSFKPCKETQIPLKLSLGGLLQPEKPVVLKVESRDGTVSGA
# Cytochrome P450 2C9, sequence (P11712 whole entry): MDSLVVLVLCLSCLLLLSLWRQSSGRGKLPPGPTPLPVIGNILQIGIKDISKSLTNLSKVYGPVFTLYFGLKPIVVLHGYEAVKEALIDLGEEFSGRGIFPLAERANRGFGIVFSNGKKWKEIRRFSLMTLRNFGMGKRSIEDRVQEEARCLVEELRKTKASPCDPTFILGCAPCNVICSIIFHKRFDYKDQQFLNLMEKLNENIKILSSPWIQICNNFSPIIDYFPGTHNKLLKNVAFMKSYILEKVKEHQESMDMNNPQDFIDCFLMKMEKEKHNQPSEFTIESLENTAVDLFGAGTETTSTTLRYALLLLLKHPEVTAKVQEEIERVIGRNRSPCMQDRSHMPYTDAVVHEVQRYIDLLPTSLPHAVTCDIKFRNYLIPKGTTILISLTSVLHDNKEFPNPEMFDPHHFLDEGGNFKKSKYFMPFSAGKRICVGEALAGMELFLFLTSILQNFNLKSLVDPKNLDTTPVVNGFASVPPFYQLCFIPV
Structure (SMILES),CC50 at 72 h [1] [µM],EC50 [2] [µM],EC50 [3] [µM],selectivity ratio [4],further results
CC(=O)Nc1ccnc(SC(F)(F)c2nc3ccccc3o2)n1,> 98.4,43.3,> 98.4,> 2.3,–
FC(F)(Sc1ncccn1)c1nc2ccccc2o1,–,3.14,–,–,–
CC(C)c1ccnc(SC(F)(F)c2nc3ccccc3o2)n1,> 98.4,0.13,> 98.4,> 774,–
Nc1ccnc(SC(F)(F)c2nc3ccccc3o2)n1,33.5,0.26,> 33,129,–
c1cnc(SCc2nc3ccccc3o2)nc1,–,35.3,–,–,–
Cc1ccnc(SC(F)(F)c2nc3c(Cl)cccc3o2)n1,> 98.4,0.098,79,> 1000,Ratio EC50 [5]: 30
Cc1ccnc(SC(F)(F)c2nc3cccc(C)c3o2)n1,> 98.4,0.2,55.4,> 490,–
Cc1cccc2oc(C(F)(F)Sc3nccc(N)n3)nc12,20,0.83,> 20,24,–
COCc1ccnc(SC(F)(F)c2nc3ccccc3o2)n1,> 98.4,0.66,> 98.4,> 142,–
Cc1ccnc(SC(F)(F)c2nc3ccccc3o2)n1,> 100,0.11,67,> 800,pKa [6]: 3.6; inhibition (INH) (Cytochrome P450 2D6): < 30%; remaining at 0.25 h [7]: 90%; Papp [8]: 34.6 ×10⁻⁶ cm/s; inhibition (INH) (Cytochrome P450 2C9): < 30%; logD [9]: 3.9; inhibition (INH) (Cytochrome P450 3A4): < 30%; solubility [10]: 200 µM
Cc1ccnc(S(=O)(=O)C(F)(F)c2nc3ccccc3o2)n1,61,7.9,> 61,8,–
Cc1ccnc(SC(F)(F)c2nc3cccc(Cl)c3o2)n1,> 98.4,0.14,60,> 700,Ratio EC50 [5]: 30
Cc1cc(C)nc(SC(F)(F)c2nc3ccccc3o2)n1,> 98.4,0.95,77.2,> 100,pKa [6]: 1.3
CCc1ccnc(SC(F)(F)c2nc3ccccc3o2)n1,> 98,0.0064,57,> 15000,–
Cc1ccnc(SC(F)(F)c2nc3c(C)cccc3o2)n1,> 98.4,0.17,> 98.4,> 570,–
Nc1ccnc(SC(F)(F)c2nc3c(Cl)cccc3o2)n1,28.8,> 28,> 28,< 1,Ratio EC50 [5]: 30
FC(F)(Sc1nccc(C2CC2)n1)c1nc2ccccc2o1,77.5,0.16,67.9,484,–
